Compounds with a hit are over-represented: about 3.5% of the library has one in this group of screens.
NF-kB expr up – NF-kB expression increase, human neuronal cells; NF-kB reporter expression; hits give high values; AID 1239; fold change at 12.5 µM; 190,000 tested, 1.6% active; in the data active = fold change above about 3.3
FLuc stim CS – firefly luciferase counter-screen for stimulation assays; P08659; ATPlite luciferase biochemical, luminescence, 10 min; 0 = ATP-free wells, 1 = DMSO control; activation factor at 10 µM; 200,000 tested, under 10 active; AID 1027;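 active = luciferase activation factor, scaled between plate controls, of at least 2 with compound at 10 µM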
Target sequence (P08659 whole entry, looked up): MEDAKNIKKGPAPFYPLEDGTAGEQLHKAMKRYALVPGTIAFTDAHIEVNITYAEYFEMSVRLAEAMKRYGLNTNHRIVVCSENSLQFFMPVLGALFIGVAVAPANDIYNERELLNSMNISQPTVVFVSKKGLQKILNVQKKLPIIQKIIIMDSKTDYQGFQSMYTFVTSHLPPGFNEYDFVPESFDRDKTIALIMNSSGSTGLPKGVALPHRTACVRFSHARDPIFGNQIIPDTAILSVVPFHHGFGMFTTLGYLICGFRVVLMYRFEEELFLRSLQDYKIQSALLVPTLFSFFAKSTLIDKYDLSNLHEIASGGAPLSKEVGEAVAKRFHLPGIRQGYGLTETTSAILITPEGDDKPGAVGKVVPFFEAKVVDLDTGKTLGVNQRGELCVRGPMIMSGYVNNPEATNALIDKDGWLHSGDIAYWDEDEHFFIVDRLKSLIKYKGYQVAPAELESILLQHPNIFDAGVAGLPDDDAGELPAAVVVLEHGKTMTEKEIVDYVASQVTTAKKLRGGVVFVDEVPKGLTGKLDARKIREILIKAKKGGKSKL
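Material: Luciferase/luciferin reagent mix | Doses: Test compounds dosed from 2 mM stocks in 100% DMSO | Timing: 10 min incubation after luciferase reagent addition, room temperature | Measured by: Luminescence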
STAT1 act – activators of IFN-gamma induced STAT1 signaling; NIH 3T3 STAT1-luciferase reporter, luminescence; 100% = IFN-gamma alone, no compound; activation (% of control), % at 5.5 µM; 200,000 tested, 2.6% active;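 active = activation above the screen-wide mean activation plus 3 SD, cut at about 130% in these data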;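 also: raw ratio to IFN-gamma control signal so 100% means no change and 0% no light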
APP 5'UTR act – APP 5'UTR luciferase reporter activation; activation, % at 2 µM; 190,000 tested, 1% active; SH-SY5Y APP 5'UTR luciferase reporter, luminescence; zero percent = DMSO vehicle wells;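 active = activation above a set limit, based on mean plus 3 SD of controls, cut at about 140% in these data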
FLuc inhib CS – Photinus pyralis luciferase inhibition counter-screen; AID 1006; ATPLite firefly luciferase biochemical luminescence, 10 min; 200,000 tested, 1.5% active; P08659; inhibition, % at 10 µM;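 active = inhibition above about 50% when tested at 10 µM, limit read from the data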
Pf gamet viab – inhibitors of late stage P. falciparum gametocyte viability. 150,000 tested, 0.065% active. P. falciparum stage V gametocytes, ATP luminescence, 24 h. inhibition, % at 10.9 µM;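 active = inhibition above the mean plus 3 SD of compounds within the control limits, set per campaign, cut at about 38% in these data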;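 also: 0% = DMSO wells and 100% = medium only without gametocytes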
Numbers without * were called inactive.

How did CN(C)c1ccc(N=Nc2ccccc2C(=O)OCC(=O)N2CCCC2)cc1 do in these assays?
NF-kB expr up: 1; FLuc stim CS: 0.3; STAT1 act: 98; APP 5'UTR act: 15; FLuc inhib CS: 70*; Pf gamet viab: 5

How did CCc1ccc(-c2c(C)sc(NC(C)=O)c2C(N)=O)cc1 do in these assays?
NF-kB expr up: 0.93; FLuc stim CS: 1.1; STAT1 act: 103; APP 5'UTR act: 17; FLuc inhib CS: -7; Pf gamet viab: -13

Results for Cc1ccc(CSc2nc3ccncc3[nH]2)cc1 ?
NF-kB expr up: 5.2*; FLuc stim CS: 0; STAT1 act: 35; APP 5'UTR act: 148*; FLuc inhib CS: 98*

How did COc1ccc(C(=O)Nc2cc(OC)c(Cl)cc2OC)cc1 do in these assays?
NF-kB expr up: 1.5; FLuc stim CS: 0.9; STAT1 act: 105; APP 5'UTR act: 13; FLuc inhib CS: 11; Pf gamet viab: -12

Results for COc1cc2c(cc1NC(=O)C(C)OC(=O)c1ccc(S(=O)(=O)Nc3ccccc3Cl)cc1)oc1ccccc12 (configuration not stated) ?
FLuc stim CS: 1.1; STAT1 act: 102; APP 5'UTR act: 35; FLuc inhib CS: -5

How did Cc1ccc(CSc2nc3ncccc3[nH]2)cc1 do in these assays?
NF-kB expr up: 3.2; FLuc stim CS: 0.2; STAT1 act: 107; APP 5'UTR act: 135; FLuc inhib CS: 83*

How did Clc1ccc(CSc2nnc(-c3ccc4c(c3)OCO4)o2)cc1 do in these assays?
NF-kB expr up: 1.2; FLuc stim CS: 1; STAT1 act: 103; APP 5'UTR act: -3; FLuc inhib CS: -3; Pf gamet viab: 9

How did O=C(OC1CCCCC1)c1ccc(NC(=O)C2CCCCC2)cc1 do in these assays?
NF-kB expr up: 0.81; FLuc stim CS: 1; STAT1 act: 102; APP 5'UTR act: -2; FLuc inhib CS: -4; Pf gamet viab: -25

Results for [O-][N+]1=c2ccc(Nc3ccccc3)cc2=NC12CCCCC2 ?
NF-kB expr up: 1; FLuc stim CS: 1; STAT1 act: 134*; APP 5'UTR act: -33; FLuc inhib CS: 0; Pf gamet viab: 3

Results for CCc1cc2c(=O)oc(-c3ccccc3F)nc2s1 ?
Pf gamet viab: -35

What do the screens show for `CCN1C(=O)[C@@H]2[C@@H](c3ccc(-c4ccc(Cl)c(Cl)c4)c(OC)c3)N3CCCC[C@@]3(C(=O)OC)[C@@H]2C1=O`?
Pf gamet viab: 16

What do the screens show for `COc1cccc(CNC(=O)CCC2CCCN(C(=O)CCn3cncn3)C2)c1` (configuration not stated)?
NF-kB expr up: 1.2; FLuc stim CS: 1; STAT1 act: 106; APP 5'UTR act: 0; FLuc inhib CS: -3; Pf gamet viab: 17

What do the screens show for `CCOC(=O)Nc1nc(-c2ccccc2)c(C(=O)c2ccc(Cl)cc2)s1`?
NF-kB expr up: 3.9*; FLuc stim CS: 1; STAT1 act: 108; APP 5'UTR act: -94; FLuc inhib CS: -4

What do the screens show for `N/C(=N\OC(=O)c1ccc2ccccc2c1)c1ccc(Br)cc1`?
NF-kB expr up: 1.1; FLuc stim CS: 1; STAT1 act: 105; APP 5'UTR act: 11; FLuc inhib CS: -1; Pf gamet viab: 16

Results for Cc1ccc(C(C)(c2ccc(N)cc2)c2ccc(N)cc2)cc1 ?
Pf gamet viab: -5

How did O=C1c2ccsc2SCCN1Cc1ccccc1 do in these assays?
NF-kB expr up: 1; FLuc stim CS: 1; STAT1 act: 102; APP 5'UTR act: 5; FLuc inhib CS: -5

What do the screens show for `Cc1ccc2c(c1)C(c1ccncc1)=NNC(c1ccccc1)=N2`?
NF-kB expr up: 2.2; FLuc stim CS: 0.8; STAT1 act: 127; APP 5'UTR act: 18; FLuc inhib CS: 23; Pf gamet viab: -1

How did O=C(Nc1ccc(Cl)cc1)Nc1ccccc1C(=O)O do in these assays?
NF-kB expr up: 4.5*; FLuc stim CS: 0.1; STAT1 act: 77; APP 5'UTR act: 119; FLuc inhib CS: 90*; Pf gamet viab: -11

Results for CC1=C(C(=O)OCC2CCCO2)C(c2ccsc2)C2=C(CCCC2=O)N1 (configuration not stated) ?
NF-kB expr up: 0.94; FLuc stim CS: 1; STAT1 act: 98; APP 5'UTR act: 3; FLuc inhib CS: -1; Pf gamet viab: 24

Results for COc1ccc(N/N=C(\C#N)C(=N)N2CCOCC2)cc1 ?
NF-kB expr up: 1.2; FLuc stim CS: 0.9; STAT1 act: 116; APP 5'UTR act: 51; FLuc inhib CS: 9; Pf gamet viab: -4

What do the screens show for `O=C(CSc1nnc(NC2CCCCC2)s1)Nc1ccc2c(c1)C(=O)c1ccccc1C2=O`?
NF-kB expr up: 1.2; FLuc stim CS: 1; STAT1 act: 139*; APP 5'UTR act: 86; FLuc inhib CS: 2; Pf gamet viab: 4

Results for COC(=O)c1sccc1NC(=O)Nc1ccc(Cl)c(Cl)c1 ?
NF-kB expr up: 2.4; FLuc stim CS: 1; STAT1 act: 144*; APP 5'UTR act: 16; FLuc inhib CS: -1

Results for CSc1cccc(NC(=S)N2CCC(N(C)C3CCCCC3C)CC2)c1 (configuration not stated) ?
NF-kB expr up: 1.3; FLuc stim CS: 1.1; STAT1 act: 98; APP 5'UTR act: 16; FLuc inhib CS: -7; Pf gamet viab: 5

Results for CC(C)(C)C(=O)Nc1ccccc1C(=O)OCC(=O)c1ccc2c(c1)OCCO2 ?
NF-kB expr up: 0.67; FLuc stim CS: 0.8; STAT1 act: 97; APP 5'UTR act: 24; FLuc inhib CS: 22; Pf gamet viab: -21

How did Cc1ccc(/C=C2/NC(=O)N(c3ccccc3)C2=O)o1 do in these assays?
NF-kB expr up: 1.9; FLuc stim CS: 0.9; STAT1 act: 116; APP 5'UTR act: 32; FLuc inhib CS: 7; Pf gamet viab: -8

How did CC(C)Sc1nnc(Nc2ccccc2)s1 do in these assays?
NF-kB expr up: 1.1; FLuc stim CS: 0.8; STAT1 act: 138*; APP 5'UTR act: 71; FLuc inhib CS: 21; Pf gamet viab: -2

What do the screens show for `COc1cc(/C=N/NC(=O)c2ccoc2C)cc(OC)c1O`?
NF-kB expr up: 1.1; FLuc stim CS: 0.9; STAT1 act: 135*; APP 5'UTR act: -2; FLuc inhib CS: 6; Pf gamet viab: 12

Results for O=C(CSc1ncnc2c1oc1ccccc12)Nc1ccccc1C(F)(F)F ?
NF-kB expr up: 1.1; FLuc stim CS: 1; STAT1 act: 103; APP 5'UTR act: -5; FLuc inhib CS: -5

What do the screens show for `CC(C)(C)c1ccc(-c2nc(-c3ccncc3)no2)cc1`?
NF-kB expr up: 2.1; FLuc stim CS: 0.6; STAT1 act: 130*; APP 5'UTR act: 216*; FLuc inhib CS: 37

What do the screens show for `CCOc1ccc(-c2ccc(SCC(=O)NCC3CCCO3)nn2)cc1` (configuration not stated)?
NF-kB expr up: 2.1; FLuc stim CS: 0.3; STAT1 act: 117; APP 5'UTR act: 69; FLuc inhib CS: 72*; Pf gamet viab: 24
